# Assay outcomes as filed in PubChem.
# T cruzi growth-1: inhibitors of T. cruzi proliferation. hit rate 5.9% among 77,000. T. cruzi beta-gal in NIH3T3, GalScreen luminescence, 90 h. inhibition, % at 8.34 µM;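 active = mean inhibition above about 93%, with at least 55% of replicates each passing it, limit read from the data, passing the limit was not always enough; inconclusive = only one of those two conditions holds; inactive = neither condition holds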
# GASC1 inh: KDM4C (human) demethylase inhibition; Q9H3R0; GST-KDM4C 2-372, H3K9me3 peptide, LANCE TR-FRET; inhibition, % at 12.5 µM; hit rate 0.15% among 96,000;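 active = mean replicate inhibition above about 25%, with at least 55% of replicates also reaching it, limit read from the data, passing the limit was not always enough; inconclusive = only one of those two conditions met; inactive = neither condition met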
# Target sequence (Q9H3R0 2-372 limits assumed): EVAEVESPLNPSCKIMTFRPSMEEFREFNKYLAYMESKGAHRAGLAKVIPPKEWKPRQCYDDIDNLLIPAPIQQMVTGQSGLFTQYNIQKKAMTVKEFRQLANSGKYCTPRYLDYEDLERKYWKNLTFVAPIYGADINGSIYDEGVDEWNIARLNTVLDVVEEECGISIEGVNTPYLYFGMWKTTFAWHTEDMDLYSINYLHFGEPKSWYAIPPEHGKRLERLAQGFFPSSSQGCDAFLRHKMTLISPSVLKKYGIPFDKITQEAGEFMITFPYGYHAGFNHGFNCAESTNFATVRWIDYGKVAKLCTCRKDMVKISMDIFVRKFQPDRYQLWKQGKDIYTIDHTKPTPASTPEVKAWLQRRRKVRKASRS
#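 System – N-terminal GST-fused human GASC-1 (KDM4C) fragment, residues 2-372 · Input – enzyme final amount 10 nM · Technique – LANCE TR-FRET, Eu antibody, ULight-streptavidin, EDTA, ex 340 nm, em 618/671 nm · Medium – HEPES buffer, pH 7.5, plus ascorbate · Incubation – enzyme reaction 30 min, then detection 60 min, both room temperature · Reagent – H3K9me3 peptide with Fe(II)/2OG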
# IDH1 mut inh: blocks human IDH1 R132H reductase activity; diaphorase/resazurin fluorescence, 60 min; AID 624101; hit rate 0.18% among 70,000; inhibition, % at 10 µM; in the data active = inhibition above about 34%; inconclusive = no clear call, values can overlap the other calls; inactive = below about 11%
# T cruzi growth-2: Trypanosoma cruzi proliferation inhibition | shares compounds with T cruzi growth-1 | T. cruzi beta-gal in NIH3T3, GalScreen luminescence, 90 h | inhibition, % at 8.35 µM | hit rate 72% among 5,600;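 active = mean replicate inhibition above about 95% and at least 55% of replicates individually reaching it, limit read from the data; inconclusive = only one of the two criteria is met; inactive = neither criterion is met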
# T cruzi growth-3: blocks T. cruzi growth in NIH3T3 host cells. AID 651740. T. cruzi beta-gal in NIH3T3, GalScreen luminescence, 90 h. inhibition, % at 2.09 µM. shares compounds with T cruzi growth-1. hit rate 21% among 5,600;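 active = mean inhibition above about 95%, with at least 55% of replicates also reaching it, limit read from the data; inconclusive = meets just one of the two conditions; inactive = meets neither condition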
# 3T3 cytotox: cytotoxicity in mouse NIH/3T3 fibroblasts. shares compounds with T cruzi growth-1. NIH/3T3 viability, CellTiter-Glo ATP luminescence, 90 h. cytotoxicity (signal decrease), % at 8.35 µM. hit rate 14% among 5,600. AID 651742;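 active = mean signal decrease across replicates above about 35% based on untreated-well scatter, with enough replicates individually passing, limit read from the data; inconclusive = no rule stated though some were filed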
# 3T3 cytotox 2: NIH/3T3 (mouse) viability loss; shares compounds with T cruzi growth-1; NIH/3T3 viability, CellTiter-Glo ATP luminescence, 90 h; inhibition, % at 24.9 µM; hit rate 56% among 5,600; AID 651744;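 active = mean loss of cell viability signal at or above a set limit, and enough replicates individually reaching it; inconclusive = meets only the mean limit or only the replicate share; inactive = meets neither condition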
# A number is an active result; i = inactive; ? = inconclusive; nt = no result shown; + = active, no number; ! = a repeat was not active. The sample as a whole holds a higher share of hits than the screen did.
SMILES,T cruzi growth-1,GASC1 inh,IDH1 mut inh,T cruzi growth-2,T cruzi growth-3,3T3 cytotox,3T3 cytotox 2
CO[C@H]1CN(C)C(=O)c2cc(NC(=O)C3CCC3)ccc2OC[C@@H](C)N(Cc2cccnc2)C[C@@H]1C,103.1,i,i,i,i,i,i
C[C@H](CO)N1C[C@H](C)[C@H](CN(C)Cc2ccc(C(F)(F)F)cc2)Oc2ccc(NC(=O)C3CC3)cc2CC1=O,i,i,i,nt,nt,nt,nt
C[C@H]1CN([C@@H](C)CO)C(=O)c2cc(C#CC3CCCCC3)cnc2O[C@H]1CN(C)S(=O)(=O)c1cccc(F)c1,nt,i,i,nt,nt,nt,nt
C[C@@H]1CCCCO[C@H](CN(C)C(=O)NC2CCCCC2)[C@H](C)CN([C@@H](C)CO)C(=O)c2cc(NC(=O)Nc3ccc(C(F)(F)F)cc3)ccc2O1,i,i,i,nt,nt,nt,nt
O=C(C[C@@H]1C=C[C@@H](NS(=O)(=O)c2ccc(F)cc2)[C@@H](CO)O1)NCc1ccccc1F,nt,i,nt,nt,nt,nt,nt
C[C@@H]1CN([C@@H](C)CO)C(=O)c2cc(NS(C)(=O)=O)ccc2O[C@H]1CN(C)Cc1ccc(C(=O)O)cc1,i,i,nt,nt,nt,nt,nt
Cn1cnc(S(=O)(=O)N2CC[C@@H]3[C@H]2c2cc(-c4ccc(F)cc4)ccc2N[C@@H]3CO)c1,i,i,nt,nt,nt,nt,nt
CS(=O)(=O)Nc1ccc2c(c1)[C@@H]1C[C@@H](CC(=O)N3CCc4ccccc4C3)O[C@@H](CO)[C@@H]1O2,nt,i,i,nt,nt,nt,nt
CCCNC(=O)Nc1ccc2c(c1)C(=O)N(C)C[C@@H](OC)[C@@H](C)CN(C(=O)CC)[C@H](C)CO2,i,i,nt,nt,nt,nt,nt
C[C@H](O)C#Cc1ccc2c(c1)O[C@@H](CN(C)Cc1ccncc1)[C@@H](C)CN([C@@H](C)CO)S2(=O)=O,i,i,i,nt,nt,nt,nt
C[C@@H]1CN([C@H](C)CO)S(=O)(=O)c2ccc(-c3ccccc3)cc2O[C@H]1CN(C)Cc1cccc(F)c1,118.4,i,nt,100.9,104.2,116.6,103.4
Cc1cc(O)cc(Oc2cc(C)cc(O)c2O)c1,nt,nt,56,nt,nt,nt,nt
C[C@@H]1CN([C@@H](C)CO)S(=O)(=O)c2ccc(/C=C/c3ccccc3)cc2O[C@@H]1CN(C)C(=O)Nc1ccc(F)cc1,122.6,i,i,101.7,103.7,i,47.5
O=C(O)C[C@H]1C[C@@H]2c3cc(NC(=O)c4cccnc4)ccc3O[C@@H]2[C@@H](CO)O1,i,i,i,nt,nt,nt,nt
Cc1c(Cl)cccc1NC(=O)CCN1C(=O)c2ccc([N+](=O)[O-])cc2C1=O,nt,nt,i,nt,nt,nt,nt
C[C@@H]1CN([C@H](C)CO)C(=O)c2cc(NC(=O)Nc3ccc(F)cc3)ccc2O[C@@H]1CN(C)Cc1ccc(C(=O)Nc2ccccc2N)cc1,i,i,nt,nt,nt,nt,nt
N#C[C@H]1[C@@H](c2ccc(C#CC3CC3)cc2)[C@H](CO)N1S(=O)(=O)c1ccccc1,101,i,nt,98,113,?,53
C[C@@H]1CN([C@@H](C)CO)C(=O)c2cc(NS(=O)(=O)c3ccc(Cl)cc3)ccc2O[C@@H]1CN(C)C(=O)Nc1ccc2c(c1)OCO2,i,i,i,nt,nt,nt,nt
C[C@@H]1CCCCO[C@@H](CN(C)S(=O)(=O)c2ccccc2)[C@H](C)CN([C@H](C)CO)C(=O)c2cc(NC(=O)Nc3ccc(F)cc3)ccc2O1,99.4,i,nt,107.7,i,i,i
COc1ccccc1C#Cc1ccc([C@H]2[C@H](CO)N3CCCCN(C(=O)C4CC4)C[C@@H]23)cc1,106,nt,nt,109,i,i,104
C[C@@H]1CCCCO[C@@H](CN(C)C(=O)Nc2ccccc2)[C@H](C)CN([C@@H](C)CO)C(=O)c2cc(NS(=O)(=O)c3ccc(Cl)cc3)ccc2O1,?,i,nt,108,i,i,i
C[C@H]1CN([C@@H](C)CO)C(=O)c2cc(-c3ccccc3F)cnc2O[C@@H]1CN(C)C(=O)c1ccccn1,i,i,i,nt,nt,nt,nt
CC(C)C#Cc1ccc2c(c1)O[C@H](CN(C)C(=O)c1ccccc1)[C@H](C)CN([C@H](C)CO)S2(=O)=O,i,i,i,nt,nt,nt,nt
N#C[C@H]1[C@H](c2ccc(C#Cc3ccc(F)cc3)cc2)[C@H](CO)N1C(=O)Nc1ccc(F)cc1,i,i,nt,nt,nt,nt,nt
C[C@H]1CN([C@@H](C)CO)C(=O)c2cc(/C=C/c3ccccc3)cnc2O[C@H]1CN(C)Cc1ccccc1,i,i,i,nt,nt,nt,nt
SMILES,T cruzi growth-1,GASC1 inh,IDH1 mut inh,T cruzi growth-2,T cruzi growth-3,3T3 cytotox,3T3 cytotox 2
CC(C)CC#Cc1cnc2c(c1)C(=O)N([C@@H](C)CO)C[C@@H](C)[C@H](CN(C)S(=O)(=O)c1ccccc1)O2,i,i,i,nt,nt,nt,nt
C[C@H]1CN([C@@H](C)CO)C(=O)c2cc(N(C)C)ccc2O[C@@H]1CN(C)Cc1ccc(C(=O)Nc2ccccc2N)cc1,i,i,nt,nt,nt,nt,nt
C[C@H](CO)N1C[C@H](C)[C@@H](CN(C)S(=O)(=O)c2cccc(F)c2)Oc2ncc(C#CC3CCCCC3)cc2C1=O,nt,nt,i,nt,nt,nt,nt
C[C@@H]1CCCCO[C@H](CN(C)CC2CCCCC2)[C@@H](C)CN([C@H](C)CO)C(=O)c2cc(NC(=O)Nc3cccc4ccccc34)ccc2O1,i,i,nt,nt,nt,nt,nt
COc1ccccc1NC(=O)Nc1ccc2c(c1)C(=O)N(C)C[C@@H](OC)[C@H](C)CN(Cc1ccccc1Cl)[C@H](C)CO2,108.7,i,i,107.7,113.1,i,i
C[C@@H]1CN([C@@H](C)CO)S(=O)(=O)c2ccc(-c3ccc(C#N)cc3)cc2O[C@@H]1CN(C)Cc1cccc(F)c1,nt,i,nt,nt,nt,nt,nt
C[C@@H]1CN([C@H](C)CO)C(=O)c2cc(C3=CCCCC3)cnc2O[C@H]1CN(C)Cc1cccc(F)c1,i,i,i,nt,nt,nt,nt
COCC#Cc1ccc([C@H]2[C@@H](CO)N3CCCCN(Cc4cccnc4)C[C@H]23)cc1,100,i,nt,96,i,i,i
O=C(C[C@@H]1CC[C@H]2[C@@H](COC[C@H](O)CN2CCC(F)(F)F)O1)NCC1CCCCC1,109,i,nt,i,i,i,i
CN1C(=O)c2cc(NC(=O)c3ccc(C(F)(F)F)cc3)ccc2OC[C@H]2O[C@H](CC(=O)O)CC[C@H]21,i,i,nt,nt,nt,nt,nt
Cc1noc(C)c1NC(=O)N[C@H]1C=C[C@@H](CC(=O)N2CCN(C)CC2)O[C@H]1CO,i,i,i,nt,nt,nt,nt
CO[C@H]1CN(C)C(=O)c2cc(NS(=O)(=O)c3ccc(C)cc3)ccc2OC[C@@H](C)N(Cc2nccs2)C[C@H]1C,107.1,i,i,104.0,i,i,40.3
C[C@H]1CN([C@@H](C)CO)S(=O)(=O)c2ccc(Br)cc2O[C@H]1CN(C)Cc1ccccc1,i,i,i,nt,nt,nt,nt
O=C(Nc1ccc(Cl)cc1)N1C[C@H]2[C@@H](c3ccccc31)[C@@H](CO)N2CC1CCCCC1,109,i,nt,106,i,i,104
